Source: PubChem BioAssay (several laboratories)
Only a selection was taken, and hits are over-represented in it overall.
Redox H2O2 prof: compounds producing H2O2 with reducing agent – biochemical, NIH compound library profiling, artefact control for MLSCN library redox annotation, primary screen | 0.03% of 200,000 active | DTT-dependent redox cycling H2O2, phenol red/HRP absorbance; 100% = 100 µM peroxide control, 0% = buffer | AID 878 | activation, % at 10 µM;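 active means activation of at least 50% relative to the plate's high and low controls in the primary single-dose screen; inactive means activation below 50%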;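 further: compound incubated with DTT at 0.8 mM final as the reducing agent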
Diaph inh CS: diaphorase inhibition or chemical oxidation counter-screen; diaphorase resazurin-to-resorufin fluorescence, NADH, 16 min; bacterial (C. kluyveri) enzyme, not human; inhibition, % at 20 µM; 0.69% of 190,000 active;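 active means primary screen inhibition at 20 µM above a set limit, cut at about 50% in these data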;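 further: plate controls were DMSO with full reaction for no effect and wells lacking NADH for full effect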
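Test system: bacterial diaphorase enzyme (C. kluyveri); Quantity: 0.14 U/mL diaphorase, enzyme working solution; Times: reaction incubation of 16 min at room temperature; Measured by: fluorescence of resorufin formed from resazurin, Ex 544/Em 590 nm; Benchmarks: positive control minus NADH, DMSO neutral control.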
Lmaj promast: inhibitors of Leishmania major promastigote growth; AID 1063; 9% of 200,000 active; inhibition, % at 10 µM; Leishmania major promastigotes, resazurin fluorescence viability;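 further: promastigotes grown with compound for 44 hours at 28 °C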
Diaphorase act: diaphorase activation or chemical reduction counter-screen | activation factor at 20 µM | 0.005% of 190,000 active | AID 1229 | Diaphorase/resazurin coupled assay, resorufin fluorescence, 16 min; stronger effect = higher value; 1 = vehicle wells, 0 = NADH-free wells;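 active means diaphorase activity raised at least twofold by the compound at 20 µM; inactive means activation factor below 2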
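Material: Clostridium kluyveri diaphorase, purified enzyme; Quantity: enzyme 0.07 U/mL final; Medium: HEPES pH 7.4 buffer with MgCl2 and Tween 20; Dosing: single compound dose of 20 µM, 1% DMSO final; Schedule: 16 min reaction at room temperature; Measured by: red resorufin fluorescence at 544/590 nm excitation/emission.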
PfG6PD inh: PfG6PD (Plasmodium falciparum) enzyme inhibition; PfGluPho enzyme, NADPH resazurin-diaphorase fluorescence; inhibition, % at 20 µM; 0.78% of 350,000 active; AID 504690;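 active means inhibition reaching at least a set limit at 20 µM in the primary screen, cut at about 59% in these data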;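 further: 0% = DMSO wells with substrate and 100% = DMSO wells lacking glucose-6-phosphate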
G6PDH CS: inhibits Leuconostoc G6PDH, flagging false hits in G6PDH-based assays; Purified L. mesenteroides G6PDH, diaphorase/resazurin coupled fluorescence, 45 min; inhibition, % at 5 µM; 0.12% of 200,000 active; AID 1020
* = called active by the depositor; x = no result given. Unless noted, no stated cut-off is given here; in the data, active means inhibition above about 50%; inactive means the rest.

SMILES | Redox H2O2 prof | Diaph inh CS | Lmaj promast | Diaphorase act | PfG6PD inh | G6PDH CS
CCN1CCN(c2ncnc3c2cnn3-c2ccccc2)CC1 | 0 | 10 | -3 | 0.9 | -7 | -7
COc1ccccc1-n1c(SCC(=O)c2ccc(O)cc2O)nc2cc([N+](=O)[O-])ccc21 | 0 | 17 | 51* | 0.8 | 54 | 10
COc1ccc([N+](=O)[O-])cc1NC1CCN(C(=O)c2cccs2)CC1 | x | x | x | x | -6 | x
NC(=S)N/N=C\c1ccccc1OCc1ccccc1 | 0 | 22 | 68* | 0.8 | 16 | -2
Nc1ccc(Oc2ccc3nc(-c4ccccc4)c(-c4ccccc4)nc3c2)cc1 | -3 | 26 | 66* | 0.7 | 19 | 2
Cc1cc(C)c(C#N)c(SCc2[nH]nc3c2C(c2ccc(F)cc2)C(C#N)=C(N)O3)n1 (centres undefined) | -1 | 46 | 7 | 0.5 | 19 | -5
COc1cc(CNCCc2ccccc2)ccc1OCC(=O)NC(C)(C)C | -6 | -8 | 99* | 1.1 | -8 | 14
COc1ccc(Nc2nc(N3CCCCC3)c3ccccc3n2)cc1 | 2 | -4 | 100* | 1 | 3 | 20
O=C(O)c1ccc(Oc2ccc([N+](=O)[O-])cc2)c([N+](=O)[O-])c1 | x | x | x | x | -13 | x
COc1ccc(N2C(=O)CSC(c3ccccc3)C2=O)cc1 (centres undefined) | -1 | -5 | -2 | 1 | -17 | 17
COc1ccc(O)c(/C=N/NC(=O)c2ccc(OCc3cccc(Br)c3)cc2)c1 | -4 | -2 | 97* | 1 | -21 | -3
CCN(CC)S(=O)(=O)c1cccc(NC(=S)NC(=O)/C=C/c2ccc(S(=O)(=O)N3CCOCC3)cc2)c1 | 0 | 16 | 80* | 0.8 | -1 | 4
CCCCCC(O)(c1ccc(OCC)cc1)C(CN1CCOCC1)c1ccccc1 (centres undefined) | x | x | x | x | 17 | x
O=[N+]([O-])c1cc(F)c(N2CCCCC2)cc1N1CCOCC1 | -1 | 10 | 2 | 0.9 | 4 | 6
Cc1ccc(Sc2nnc(Cc3ccccc3)c3ccccc23)cc1 | 2 | 11 | 39 | 0.9 | -2 | -2
Cn1c(=O)c2c(-c3ccncc3)c3c(nc2n(C)c1=O)-c1ccccc1C3=O | 2 | x | 19 | x | x | x
CCCCn1c(N)c(N(CCOC)C(=O)C2CCN(c3ncnc4sc(C)c(C)c34)CC2)c(=O)[nH]c1=O | x | x | x | x | 8 | x
COC(=O)c1ccc(-c2ccco2)n1Cc1ccccc1Cl | 0 | 13 | 0 | 0.9 | 16 | 6
CCOc1ccc(CN2CCN(Cc3cc4ccccc4o3)CC2CCO)cc1 (centres undefined) | x | x | x | x | -5 | x
COc1cccc(C(C(=O)NC(C)(C)C)N(Cc2ccc(F)cc2)C(=O)CCC(=O)Nc2cc(C)on2)c1OC (centres undefined) | x | x | x | x | 14 | x
Cc1csc(SCC(=O)NC2CCC(C)CC2)n1 (centres undefined) | x | x | x | x | -13 | x
COC(=O)C1=C(C)N(CC2CCCO2)C(=O)/C1=C\c1ccc(O)cc1 (centres undefined) | -1 | 3 | 22 | 1 | 4 | 2
C=CCn1c(SCc2nc3sc4c(c3c(=O)[nH]2)CCCC4)nc2ccccc2c1=O | 0 | 16 | 84* | 0.8 | -4 | 17
O=C(c1ccc2c(c1)OCO2)N(c1ccccc1)C1C=CS(=O)(=O)C1 (centres undefined) | 3 | 8 | -7 | 0.9 | 5 | 1
O=C(Nc1nnc(-c2ccncc2)s1)Nc1ccccc1F | -2 | 14 | 60* | 0.9 | -5 | -2
SMILES | Redox H2O2 prof | Diaph inh CS | Lmaj promast | Diaphorase act | PfG6PD inh | G6PDH CS
O=C(Cn1cncn1)N/N=C/c1ccccc1O | x | x | x | x | -23 | x
CCOc1ccccc1NC(=O)c1ccc2c(c1)C(=O)N(CC)C2=O | x | x | x | x | -14 | x
CC(C)c1nc2sc3c(NCc4ccco4)ncnc3c2c2c1COC(C)(C)C2 | 0 | 104* | 33 | 0 | 47 | 13
COC(=O)c1[nH]c2ccc(Br)cc2c1NC(=O)C(C)N1CCN(C2CCCCC2)CC1 (centres undefined) | 2 | 10 | 100* | 0.9 | 4 | 0
CCCc1cc(=O)oc2cc(C)cc(OCC(=O)NCCCN3CCOCC3)c12 | x | x | x | x | -1 | x
C=CCN1C(=O)c2ccc(C(=O)N3CCN(S(=O)(=O)c4ccccc4Br)CC3)cc2C1=O | x | x | x | x | 1 | x
COC(=O)c1ccc(N2CCOCC2)c(NC(=O)c2cccnc2)c1 | x | x | x | x | -4 | x
CC1(C)CC(CCNS(=O)(=O)c2ccccc2)(c2ccccc2)CCO1 (centres undefined) | 0 | 9 | 100* | 0.9 | 3 | 1
Cc1ccc(Cn2c(C(=O)NCCCN3CCOCC3)cc3sccc32)cc1 | 0 | 18 | 87* | 0.8 | -7 | -1
Cn1c(SCC(=O)NCCc2ccccc2)nc2c([nH]c3ccccc32)c1=O | -1 | 4 | 93* | 1 | -3 | -6
C=CCNC(=O)c1ccc2c(c1)S(=O)(=O)c1ccccc1C2=O | x | x | x | x | -11 | x
CC1CCN(CCOc2ccc(Cl)c(Cl)c2)CC1 | 0 | 13 | 88* | 0.9 | -4 | 4
COc1ccc(-c2nn(-c3ccccc3)cc2/C=N/NC(N)=S)cc1OC | x | 36 | 80* | 0.6 | 9 | -2
O=C(NC(=S)Nc1cc(C(F)(F)F)ccc1N1CCOCC1)c1sc2ccccc2c1Cl | 1 | 10 | 7 | 0.9 | 7 | -10
CCOc1ccc(Oc2c(C)oc3cc(O)ccc3c2=O)cc1 | -1 | -5 | 0 | 1.1 | -18 | 12
O=C(Cn1c(C(=O)NCCCN2CCOCC2)cc2sccc21)c1ccccc1 | 1 | 4 | 81* | 1 | -9 | 7
O=C(c1ccccn1)N1N=C2/C(=C/c3ccccc3)CCCC2C1c1ccccc1 (centres undefined) | -1 | 15 | 94* | 0.8 | -8 | 5
O=C(CSCc1ccc(Br)cc1)Nc1ccc(S(=O)(=O)N2CCOCC2)cc1 | -8 | 23 | 100* | 0.8 | -7 | 4
Cc1ccc(S(=O)(=O)/N=C(/Nc2ccc(F)cc2F)c2ccc(F)cc2)cc1 | x | x | x | x | -5 | x
COc1ccc(C(=O)/C=C/c2ccccc2C(F)(F)F)cc1 | -4 | 15 | 54* | 0.8 | 33 | 3
Clc1ccc(SCCOCCN2CCCCC2)cc1 | 0 | 8 | 98* | 0.9 | -3 | 18
COc1ccc(NC(=O)CCCN2C(=O)C3CC=CCC3C2=O)cc1 (centres undefined) | x | x | x | x | 0 | x
CSC[C@H]1CN(CCc2ccccc2)C(=O)[C@@H]1CC(=O)Nc1ccccc1 | x | x | x | x | -12 | x
O=C1CC2(CCN(S(=O)(=O)c3ccccc3F)CC2)Oc2ccccc21 | x | x | x | x | -2 | x
CN(C)c1ccc(C=c2c3ccccc3n3c2cc(-c2ccccc2)[n+]3C)cc1 | x | x | x | x | 49 | x
CCOc1ccc(N2C(=O)CC(Sc3nc(-c4cccs4)cc(C(F)(F)F)c3C#N)C2=O)cc1 (centres undefined) | 14 | 26 | 55* | 0.7 | 13 | 0
COc1cccc(C(=O)Nc2ccc(NC(=O)C3CCCCC3)nc2)c1 | x | x | x | x | -7 | x
